This note sets out measurements from ChEMBL document CHEMBL1649438, “Activities of ceftobiprole and other cephalosporins against extracellular and intracellular (THP-1 macrophages and keratinocytes) forms of methicillin-susceptible and methicillin-resistant Staphylococcus aureus” (Antimicrob Agents Chemother, 2009).

Assay [1] relates to Staphylococcus aureus. As to the kind of experiment: Antimicrobial activity against Panton-valentine leucocidin-positive community-acquired methicillin-resistant Staphylococcus aureus N4090440 infected in human THP-1 cells assessed as bacterial count per mg of cell protein at high extracellular compound concentration after 24 hrs at pH 5.5. In kind it is functional. The method in brief:
(§1)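 THP-1 human macrophages infected with S. aureus (postphagocytosis inoculum 1.5 × 10^6 to 3.0 × 10^6 CFU/mg cell protein), then incubated 24 h with increasing extracellular antibiotic concentrations. Change in log10 CFU/mg cell protein from the postphagocytosis inoculum, n = 3. Hill function fitted on log-transformed data. Low-concentration value (E0) and high-concentration value (Emax) are extrapolated. Where a pH is given, concentrations are expressed as multiples of the broth MIC at that pH.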

Assay [2] relates to Staphylococcus aureus. As to the kind of experiment: Antimicrobial activity against methicillin-susceptible Staphylococcus aureus […] infected in human THP-1 cells assessed as change in bacterial count after 24 hrs at pH 7.4. In kind it is functional, organism-based. Particulars: THP-1, 24 h. The method in brief:
(§2)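 THP-1 macrophages infected as described previously, with a postphagocytosis inoculum of 1.5 × 10⁶ to 3.0 × 10⁶ CFU/mg cell protein. Cells were exposed 24 h to increasing extracellular antibiotic concentrations. Response is the change in log10 CFU/mg protein from the inoculum (n = 3), fitted to a Hill function. E0 and Emax were extrapolated to infinitely low and high concentrations. EC50 and static concentration (graphical interpolation) are expressed as multiples of the broth MIC at pH 5.5 or 7.4.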

The subject of assay [3] is Staphylococcus aureus. As to the kind of experiment: Antimicrobial activity against Panton-valentine leucocidin-positive community-acquired methicillin-resistant Staphylococcus aureus NRS192 infected in human THP-1 cells assessed as change in bacterial count after 24 hrs. In kind it is functional, organism-based. Particulars: NRS192, THP-1, 24 h. In a few lines: as §1

Assay [4] deals with Staphylococcus aureus. As to the kind of experiment: Bacteriostatic activity against Panton-valentine leucocidin-positive community-acquired methicillin-resistant Staphylococcus aureus STA 44 infected in human THP-1 cells assessed as change in bacterial count after 24 hrs at pH 5.5. In kind it is functional. The method in brief:
as §2

Assay [5] deals with Staphylococcus aureus. As to the kind of experiment: Bacteriostatic activity against methicillin-susceptible Staphylococcus aureus NRS52 infected in human THP-1 cells assessed as change in bacterial count after 24 hrs at pH 7.4. The format is functional. The method in brief:
(§3)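 Human THP-1 macrophage-like cells were infected with S. aureus to a postphagocytosis inoculum of 1.5 × 10^6 to 3.0 × 10^6 CFU/mg cell protein. Cells were then exposed 24 h to increasing extracellular antibiotic concentrations. Response was the log10 CFU change per mg protein from the postphagocytosis inoculum, n = 3. A Hill function was fitted on log-transformed axes. E0 and Emax were extrapolated to infinitely low and high concentrations. Cs was read by graphical interpolation. Concentrations were expressed as multiples of the broth MIC at pH 5.5 or pH 7.4.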

The subject of assay [6] is Staphylococcus aureus. Kind of assay: Antimicrobial activity against hospital-acquired methicillin-resistant Staphylococcus aureus ATCC 33592 infected in human THP-1 cells assessed as change in bacterial count after 24 hrs. In kind it is functional, organism-based. Conditions: ATCC 33592, THP-1, 24 h. The method in brief:
as §2

Assay [7] relates to Staphylococcus aureus. As to the kind of experiment: Antimicrobial activity against Panton-valentine leucocidin-positive community-acquired methicillin-resistant Staphylococcus aureus NRS192 infected in human THP-1 cells assessed as bacterial count per mg of cell protein at low extracellular compound concentration after 24 hrs. In kind it is functional. The method in brief: as §1

Assay [8] concerns Staphylococcus aureus. As to the kind of experiment: Antimicrobial activity against hospital-acquired methicillin-resistant Staphylococcus aureus […] infected in human THP-1 cells assessed as bacterial count per mg of cell protein at low extracellular compound concentration after 24 hrs. The format is functional. In a few lines:
as §2

The test system of assay [9] is Staphylococcus aureus. As to the kind of experiment: Bacteriostatic activity against methicillin-susceptible Staphylococcus aureus ATCC 25923 infected in human keratinocytes assessed as change in bacterial count after 24 hrs. In kind it is functional. The method in brief: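 Primary human skin keratinocytes were grown in defined keratinocyte serum-free medium and infected with S. aureus to 1.5 × 10^6 to 3.0 × 10^6 CFU/mg cell protein. Cells were exposed 24 h to increasing extracellular concentrations. Response was the log10 CFU change from the postphagocytosis inoculum, fitted by a Hill equation with slope 1. Cs is the concentration giving CFU equal to the original inoculum, found by graphical interpolation.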

Assay [10] deals with Staphylococcus aureus. Kind of assay: Antimicrobial activity against Panton-valentine leucocidin-positive community-acquired methicillin-resistant Staphylococcus aureus STA 44 infected in human THP-1 cells assessed as change in bacterial count after 24 hrs at pH 5.5. Particulars: STA 44, THP-1, 24 h. In kind it is functional, organism-based. The method in brief:
as §1

In assay [11] the test system is Staphylococcus aureus. As to the kind of experiment: Antimicrobial activity against hospital-acquired methicillin-resistant Staphylococcus aureus […] infected in human THP-1 cells assessed as change in bacterial count after 24 hrs at pH 5.5. In kind it is functional, organism-based. Particulars: THP-1, 24 h. The method in brief: as §2
For assay [12], the system named is Staphylococcus aureus. As to the kind of experiment: Antimicrobial activity against methicillin-susceptible Staphylococcus aureus ATCC 11632 infected in human THP-1 cells assessed as bacterial count per mg of cell protein at low extracellular compound concentration after 24 hrs. The format is functional. In a few lines:
as §3

Assay [13] deals with Staphylococcus aureus. As to the kind of experiment: Antimicrobial activity against hospital-acquired methicillin-resistant Staphylococcus aureus ATCC 33591 infected in human THP-1 cells assessed as bacterial count per mg of cell protein at high extracellular compound concentration after 24 hrs. The format is functional. In a few lines:
as §1

Assay [14] has as its system Staphylococcus aureus. As to the kind of experiment: Antimicrobial activity against Panton-valentine leucocidin-positive community-acquired methicillin-resistant Staphylococcus aureus N4042228 infected in human THP-1 cells assessed as change in bacterial count after 24 hrs at pH 5.5. The format is functional, organism-based. Particulars: N4042228, THP-1, 24 h. The method in brief:
as §1

For assay [15], the system named is Staphylococcus aureus. As to the kind of experiment: Bacteriostatic activity against Panton-valentine leucocidin-positive community-acquired methicillin-resistant Staphylococcus aureus STA 228 infected in human THP-1 cells assessed as change in bacterial count after 24 hrs at pH 5.5. The format is functional. The method in brief:
as §2

The subject of assay [16] is Staphylococcus aureus. As to the kind of experiment: Antimicrobial activity against hospital-acquired methicillin-resistant Staphylococcus aureus ATCC 33592 infected in human THP-1 cells assessed as change in bacterial count after 24 hrs at pH 7.4. The format is functional, organism-based. Particulars: ATCC 33592, THP-1, 24 h. In a few lines: as §2
The test system of assay [17] is Staphylococcus aureus. Kind of assay: Antimicrobial activity against Panton-valentine leucocidin-positive community-acquired methicillin-resistant Staphylococcus aureus STA 228 infected in human THP-1 cells assessed as change in bacterial count after 24 hrs. Particulars: STA 228, THP-1, 24 h. In kind it is functional, organism-based. In a few lines: as §1
The subject of assay [18] is Staphylococcus aureus. As to the kind of experiment: Antimicrobial activity against Panton-valentine leucocidin-positive community-acquired methicillin-resistant Staphylococcus aureus isolate MEH2225605 infected in human THP-1 cells assessed as bacterial count per mg of cell protein at low extracellular compound concentration after 24 hrs. The format is functional. In a few lines: as §1

The test system of assay [19] is Staphylococcus aureus. Kind of assay: Antimicrobial activity against methicillin-susceptible Staphylococcus aureus […] infected in human THP-1 cells assessed as change in bacterial count after 24 hrs. The format is functional, organism-based. Conditions: THP-1, 24 h. In a few lines: as §2

In brackets after ≈: the same amount, converted by molar mass.

For `Nc1nc(/C(=N/O)C(=O)N[C@@H]2C(=O)N3C(C(=O)O)=C(/C=C4\CCN([C@@H]5CCNC5)C4=O)CS[C@H]23)ns1` [CEFTOBIPROLE], the log10cfu in [1] was -1.02; in [7], 2.68; in assay [8], 2.46; in assay [12], 3.03; in assay [13], -0.78; in assay [18], 2.47. Further, the EC50 came out at 0.2 × MIC in [2]; 0.7 µg/mL (≈ 1.31 µM) in assay [3]; 1.23 µg/mL (≈ 2.3 µM) in [6]; 0.54 × MIC in assay [10]; 0.77 ×MIC in assay [11]; 0.54 × MIC in assay [14]. For the same compound, the EC50 in [16] amounted to 0.28 ×MIC; in assay [17], 0.88 µg/mL (≈ 1.65 µM); in [19], 0.07 µg/mL (≈ 0.131 µM). Besides, the Activity in [4] came out at 1.45 × MIC; in [5], 0.6 ×MIC; in assay [9], 0.91 mg/L; in assay [15] it was 1.45 × MIC.
